The sample as a whole holds a higher share of hits than the screen did.
XBP1 UPR activ: activators of adaptive arm of unfolded protein response (XBP1); CHO-XBP1 luciferase reporter, IRE1-XBP1 UPR activation, luminescence; percent of tunicamycin response, DMSO as zero; activation, % at 20 µM; 0.33% of 330,000 active;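 active = versus positive control, 20 µM dose yields 30% or more activation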;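 also: 100% = tunicamycin at 10 µg/mL and 0% = DMSO only wells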
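Material: CHO cell line with stable XBP1 luciferase reporter; buffer or medium: F12 medium containing 10% fetal bovine serum; compound: single point, 20 µM final compound, 1% DMSO; incubation: 6 h treatment, 37 °C; measured by: glow luminescence from Steady-Glo reagent; evaluation: activation, % of tunicamycin; control set: tunicamycin high, DMSO low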
Tb MetRS inh: blocks T. brucei methionyl-tRNA synthetase activity; purified T. brucei MetRS, ATP depletion, Kinase-Glo luminescence; inhibition, % at 11.9 µM; 0.4% of 360,000 active; AID 624268;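 active = inhibition above a per-plate cutoff of the control wells' mean inhibition plus 3 SD, cut at about 5.5% in these data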;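 also: 0% = DMSO wells median and 100% = median of wells with control inhibitor compound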
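Material – parasite MetRS enzyme · Medium – HEPES-MgCl2-KCl buffer plus DTT, spermine, BSA, pyrophosphatase · Reagent – ATP, methionine and E. coli bulk tRNA substrates · Times – 15 min enzyme-compound preincubation, 2 h reaction, 10 min detection, 25 °C · Measured by – luminescence of leftover ATP · Evaluation – percent inhibition relative to median high and low control wells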
UPR CHOP act: activators of apoptotic arm of unfolded protein response (CHOP). CHO-CHOP luciferase reporter, UPR activation, luminescence; percent of tunicamycin response over DMSO baseline. activation, % at 10 µM. 0.34% of 330,000 active. AID 449763;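 active = at 10 µM dose, activation of 40% or more, normalized to positive control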;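 also: 100% = tunicamycin at 10 µg/mL and 0% = DMSO alone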
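Assay system: CHO cells with stable CHOP pathway luciferase reporter; Buffer or medium: F12 plus 10% serum; Times: 16-18 h cell attachment, then 6 h compound exposure, 37 °C; Signal: luciferase luminescence; Read-out basis: percent activation relative to tunicamycin control; Control set: tunicamycin high control, DMSO low control.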
CHOP inh: inhibitors of CHOP induction in ER stress response. AID 2732. CHO-K1 CHOP-promoter luciferase, tunicamycin-induced, 15-18 h. 3.8% of 220,000 active. inhibition, % at 10 µM;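 active = compounds that reduced the stress-induced luciferase reporter signal by more than about 70% of percent inhibition, limit read from the data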;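 also: 0% = tunicamycin plus vehicle and 100% = wells without tunicamycin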
V-ATPase pHluor: yeast V-ATPase proton transport regulation by pHLuorin; 0.37% of 350,000 active; S. cerevisiae, pHLuorin cytosolic pH fluorescence; response, % at 10 µM; AID 504577; in the data active = response mostly above about 7.3%, no sharp cut-off; inactive = mostly below about 5.4%; also: actives read high
Starred values were filed as active, the others as inactive.

Results for C=C(CC[C@@H](O)C(C)(C)O)[C@H]1CC[C@]2(C)[C@@H]1CCC1[C@@]3(C)CC[C@H](O)C(C)(C)C3CC[C@]12C (stereo partly drawn) ?
XBP1 UPR activ: 1.8; Tb MetRS inh: -0.3; UPR CHOP act: -0.5; V-ATPase pHluor: 3.7

How did COc1ccc(NC(C)C(=O)N/N=C/c2ccccc2OCc2ccc(Br)cc2)cc1 (stereo not drawn) do in these assays?
XBP1 UPR activ: 0.5; Tb MetRS inh: -0.3; UPR CHOP act: 9.9; CHOP inh: 28.2; V-ATPase pHluor: -6.8

How did CCc1cc2cc(C)cc(C)c2nc1SCC(=O)N1CCCC1 do in these assays?
XBP1 UPR activ: -0.1; Tb MetRS inh: -0.5; UPR CHOP act: -0.6; CHOP inh: 87.2*; V-ATPase pHluor: 0.3

What do the screens show for `CC(=O)c1ccc(OC2(C)CCN(Cc3csc4ccccc34)C2)cc1` (stereo not drawn)?
Tb MetRS inh: -0.3

Results for CCOC(=O)C1=C(NC(=S)NC(=O)c2ccccc2)c2ccccc2CC1C(C)C (stereo not drawn) ?
XBP1 UPR activ: -2.0; Tb MetRS inh: 0.3; UPR CHOP act: 0.1; CHOP inh: 89.1*; V-ATPase pHluor: 2.6

How did CC(C)CC(=O)Nc1ccc2c(c1)nc(CCN1CCOCC1)n2C do in these assays?
XBP1 UPR activ: -4.0; Tb MetRS inh: -0.7; UPR CHOP act: -0.9; V-ATPase pHluor: -0.3

Results for CN(C)CCN(C(=O)CCc1ccccc1)c1nc2c(F)cc(F)cc2s1 ?
XBP1 UPR activ: 0.9; Tb MetRS inh: 1.1; UPR CHOP act: 2.1; CHOP inh: 71.1*; V-ATPase pHluor: -1.4

Results for O=C(COc1ccc(Cl)cc1Br)NC(=O)NCc1ccccc1 ?
XBP1 UPR activ: 0.9; Tb MetRS inh: -0.3; UPR CHOP act: -1.7; CHOP inh: 84.2*; V-ATPase pHluor: -0.4

What do the screens show for `Cc1noc(C)c1CSCC(=O)Nc1cc(S(=O)(=O)N2CCCCC2)ccc1OC(C)C`?
XBP1 UPR activ: -2.7; Tb MetRS inh: -0.2; UPR CHOP act: 0.1; V-ATPase pHluor: -2.6

How did Cc1ccc(N2CCN(C(=O)CNS(=O)(=O)c3ccc(Br)s3)CC2C)cc1 (stereo not drawn) do in these assays?
XBP1 UPR activ: -3.9; Tb MetRS inh: -1.3; UPR CHOP act: -0.6; CHOP inh: 72.5*; V-ATPase pHluor: -1.1

What do the screens show for `COc1ccc(O)c(CNn2c(-c3ccc(Br)cc3)nc3ccccc3c2=O)c1`?
XBP1 UPR activ: -0.7; Tb MetRS inh: -0.6; UPR CHOP act: 3.9; CHOP inh: 9.8

How did O=[N+]([O-])c1ccc(-c2nc(-c3cccs3)c(-c3cccs3)[nH]2)cc1 do in these assays?
XBP1 UPR activ: 0.8; Tb MetRS inh: 0.3; UPR CHOP act: 2.4; CHOP inh: 92.3*; V-ATPase pHluor: 0.1

How did O=C(CN1C(=O)NC2(CCCc3ccccc32)C1=O)NCc1cccs1 (stereo not drawn) do in these assays?
XBP1 UPR activ: 0.3; Tb MetRS inh: -0.4; UPR CHOP act: 0.2; V-ATPase pHluor: 1.3

How did COC(=O)C1=C(O)/C(=C\c2ccc(CNC(=O)C(=O)Nc3ccc(C)c(C)c3)o2)N=C1C do in these assays?
XBP1 UPR activ: -0.3; Tb MetRS inh: -1.6; UPR CHOP act: 0.0; CHOP inh: 72.5*; V-ATPase pHluor: 0.9

What do the screens show for `CCCCOC(=O)Nc1nnc(-c2ccccc2OC)s1`?
XBP1 UPR activ: 0.1; Tb MetRS inh: -0.5; UPR CHOP act: -1.3; CHOP inh: 83.1*; V-ATPase pHluor: -1.6

How did Fc1cccc2sc(Nc3nc4ccccc4s3)nc12 do in these assays?
XBP1 UPR activ: 3.4; Tb MetRS inh: 0.1; UPR CHOP act: 4.8; CHOP inh: 84.8*; V-ATPase pHluor: -0.1

What do the screens show for `Cc1ccc(S(=O)(=O)NCCC(=O)Nc2ccc(Cl)c(Cl)c2)cc1`?
XBP1 UPR activ: -1.6; Tb MetRS inh: 5.6; UPR CHOP act: -0.5; CHOP inh: 83.5*; V-ATPase pHluor: 2.7

How did CCSc1nnc(NC(=O)c2cc(-c3ccc(C)c(C)c3O)n[nH]2)s1 do in these assays?
Tb MetRS inh: -0.5; CHOP inh: 87.6*; V-ATPase pHluor: -0.3

How did Cc1ccc(Cl)cc1N1CCN(C(=O)c2noc(C(C)C)c2[N+](=O)[O-])CC1 do in these assays?
XBP1 UPR activ: -4.5; Tb MetRS inh: -0.4; UPR CHOP act: 1.7; V-ATPase pHluor: 0.1

Results for O=C(Nc1ccccc1)c1nnsc1S(=O)c1ccc(Cl)cc1 (stereo not drawn) ?
XBP1 UPR activ: -8.7; Tb MetRS inh: -0.1; UPR CHOP act: -10.5; CHOP inh: 75.1*; V-ATPase pHluor: 15.0

Results for CCCCOc1ccc(C(=O)OCC(=O)NC2CCCC2)cc1 ?
XBP1 UPR activ: -0.8; Tb MetRS inh: -0.5; UPR CHOP act: -0.8; V-ATPase pHluor: -0.7

What do the screens show for `O=C(O)c1ccc(-c2nc(-c3ccccc3)c(-c3ccccc3)[nH]2)cc1`?
XBP1 UPR activ: -2.3; Tb MetRS inh: 0.4; UPR CHOP act: 1.5; CHOP inh: 26.9; V-ATPase pHluor: -1.2

What do the screens show for `CS(=O)(=O)Nc1ccc2c(c1)[C@H]1C[C@H](CC(=O)NCc3cccc(F)c3)O[C@@H](CO)[C@H]1O2`?
Tb MetRS inh: 0.6; V-ATPase pHluor: -0.2

Results for CN1CCN(C(=O)c2c(O)c3cccc4c3n(c2=O)CC4)CC1 ?
XBP1 UPR activ: 4.0; Tb MetRS inh: 1.1; UPR CHOP act: -2.7; CHOP inh: -17.4; V-ATPase pHluor: -0.1

What do the screens show for `O=C1CCc2ccccc2N1`?
XBP1 UPR activ: -1.2; Tb MetRS inh: -1.0; UPR CHOP act: 1.4; CHOP inh: 19.6; V-ATPase pHluor: 1.5

Results for CCCCCOC(=O)C1=C(C)NC(=O)NC1c1ccc(N(C)C)cc1 (stereo not drawn) ?
XBP1 UPR activ: -3.9; Tb MetRS inh: -0.2; UPR CHOP act: -0.6; V-ATPase pHluor: 2.4

Results for N#Cc1ccccc1S(=O)(=O)N1CCN(C(=O)CN(Cc2ccco2)Cc2cccs2)CC1 ?
Tb MetRS inh: -0.4

What do the screens show for `Cc1cc2cc(CCNC(=O)c3ccc(S(=O)(=O)N4CCOCC4)cc3)c(=O)[nH]c2cc1C`?
XBP1 UPR activ: -2.4; Tb MetRS inh: -1.2; UPR CHOP act: -2.8; CHOP inh: 70.6*; V-ATPase pHluor: -3.8

How did COCC(=O)N(Cc1cc2ccc(C)c(C)c2n2nnnc12)C1CCCC1 do in these assays?
XBP1 UPR activ: 8.2; Tb MetRS inh: -0.2; UPR CHOP act: -1.0; CHOP inh: 25.4; V-ATPase pHluor: -0.8

What do the screens show for `CC1(C)CC(=O)C=C(c2ccc(-c3ccccc3)cc2)C1=O`?
Tb MetRS inh: -0.9; V-ATPase pHluor: 0.9

How did O=C(Nc1ccc(N2CCCC2)cc1)C(Cl)c1ccccc1 (stereo not drawn) do in these assays?
XBP1 UPR activ: -1.0; Tb MetRS inh: -2.4; UPR CHOP act: 5.8; CHOP inh: 77.8*; V-ATPase pHluor: -0.7

How did Cc1ccccc1S(=O)(=O)Cc1ccc(C(=O)NCCCN2CCCC2)o1 do in these assays?
XBP1 UPR activ: -1.1; Tb MetRS inh: -0.3; UPR CHOP act: 0.6; V-ATPase pHluor: 3.3

How did Cn1c2ccccc2c2nnc(SCC(=O)NCc3ccoc3)nc21 do in these assays?
XBP1 UPR activ: -1.0; Tb MetRS inh: -0.1; UPR CHOP act: -0.3; CHOP inh: 4.4; V-ATPase pHluor: 3.3

Screening results (PubChem BioAssay)
